Common to all, as to format: in vivo, human
Series [1] concerns patients with untreated locally advanced or metastatic PDAC. The series is described as follows: Phase II safety and adverse events. The following applies: for patients with dose reduced due to occurrence of AEs: n = 24, combination ivaltinostat + gemcitabine + erlotinib; for Anemia, Number of patients (%) / Anorexia, Number of patients (%) / Fatigue, Number of patients (%) / Febrile neutropenia, Number of patients (%) / Neutropenia, Number of patients (%) / Pneumonia, Number of patients (%) / Thrombocytopenia, Number of patients (%): treatment-related. Summed up: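 Patients on ivaltinostat 250 mg/m2 IV with gemcitabine 1000 mg/m2 IV (days 1, 8, 15) and erlotinib 100 mg/day orally, 28-day cycles. Vital signs, AEs, ADRs, serious AEs, ECG and clinical laboratory tests checked on days 1, 8 and 15 of each cycle. AEs graded by NCI CTCAE v4.0. Safety set: all patients given ≥1 dose.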

The test system is the same in series [2]. In words: Phase I 3 + 3 dose escalation. The note with it: Level III: ivaltinostat 312.5 mg/m^2 + gemcitabine + erlotinib; four patients. In outline: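 3 + 3 escalation: ivaltinostat IV from 187.5 to 250 or 312.5 mg/m2, plus gemcitabine 1000 mg/m2 IV on days 1, 8, 15 and erlotinib 100 mg/day orally in 28-day cycles. DLT graded by NCI CTC v4.0: grade 4 neutropenia ≥6 days, grade 3/4 thrombocytopenia with bleeding, grade 3 neutropenia with fever >38.5°C, or drug-related nonhematologic grade 3/4 toxicity. MTD: ≤1 DLT per six-patient cohort.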

Series [3] is described as follows: Pharmacokinetic analysis of ivaltinostat in the phase I study. The following applies: first day after single administration, mean.
The mark [4] stands for this setting: 24 subjects, ivaltinostat + gemcitabine + erlotinib.

Take `C#Cc1cccc(Nc2ncnc3cc(OCCOC)c(OCCOC)cc23)c1` [erlotinib, reference compound]: in series [1], the “patients with dose reduced due to occurrence of AEs” value is reported as “no patient received a reduced dose”.
Still for that read-out and setting: the same measure for `Nc1ccn([C@@H]2O[C@H](CO)[C@@H](O)C2(F)F)c(=O)n1` [gemcitabine, reference compound]: 12.5%.
As a reminder, the Cmax is the maximum level reached in the sampled fluid or tissue. `CN(C)CCCNC(=O)/C(=C/CCCCC(=O)NO)COc1cccc2ccccc12` [ivaltinostat]: the “dose-limiting toxicity (DLT)” value in series [2] was “A DLT, febrile neutropenia grade 3”. Moreover, in series [1], the “drop-out of the study due to intolerable AEs” value is given as “no cases” and the “patients with dose reduced due to occurrence of AEs” value stood at 12.5%. The “subjects with ADRs of grade 3 or 4 severity” value in series [1] (15 of 24 subjects) amounted to 62.5%. In addition, in series [1] (24 subjects), the “ADR: decreased appetite” value was 11 events, the “ADR: decreased platelet count” value is reported as 15 events, the “ADR: nausea” value turned out to be 10 events and the “ADR: rash” value was found to be 11 events. Moreover, in series [1] (24 subjects), the “ADR: vomiting” value was found to be 10 events, the “ADRs with grade 3 or 4 severity” value is 26 events and the “grade 5 (death) events” value is listed as “no grade 5 (death) events”. In series [1] (setting [4]), the AEs reported is 218 events and the “adverse drug reactions (ADRs)” value amounted to 114 events. Besides, in series [1] (n = 24, text), the “treatment-related grade 3 or 4 anemia” value is on record as 16.7%, the “treatment-related grade 3 or 4 neutropenia” value turned out to be 33.3% and the “treatment-related grade 3 or 4 thrombocytopenia” value was determined as 29.2%. Besides, in series [1] (Grade 3 (n = 24)), the “Anemia, Number of patients (%)” value was 4 (16.7) patients (%); the “Anorexia, Number of patients (%)” value is on record as 2 (8.3) patients (%); the “Fatigue, Number of patients (%)” value was 2 (8.3) patients (%); the “Febrile neutropenia, Number of patients (%)” value (“Febrile neutropenia … (%)” below) was 2 (8.3) patients (%). In series [1] (Grade 3 (n = 24)), the “Neutropenia, Number of patients (%)” value is given as 3 (12.5) patients (%); the “Pneumonia, Number of patients (%)” value was 0 patients (%); the “Thrombocytopenia, Number of patients (%)” value was 4 (16.7) patients (%). In addition, in series [1] (Grade 4 (n = 24)), the “Anemia, Number of patients (%)” value is listed as 0 patients (%); the “Anorexia, Number of patients (%)” value is 0 patients (%); the “Fatigue, Number of patients (%)” value was 0 patients (%); the “Febrile neutropenia … (%)” value was 0 patients (%). Moreover, in series [1] (Grade 4 (n = 24)), the “Neutropenia, Number of patients (%)” value is 5 (20.8) patients (%); the “Pneumonia, Number of patients (%)” value is given as 1 (4.2) patients (%); the “Thrombocytopenia, Number of patients (%)” value is recorded as 3 (12.5) patients (%). In series [1] (Total grade 3 and 4 (n = 24)), the “Anemia, Number of patients (%)” value is on record as 4 (16.7) patients (%); the “Anorexia, Number of patients (%)” value is 2 (8.3) patients (%); the “Fatigue, Number of patients (%)” value is on record as 2 (8.3) patients (%); the “Febrile neutropenia … (%)” value is 2 (8.3) patients (%). In series [1] (Total grade 3 and 4 (n = 24)), the “Neutropenia, Number of patients (%)” value is listed as 8 (33.3) patients (%); the “Pneumonia, Number of patients (%)” value is recorded as 1 (4.2) patients (%); the “Thrombocytopenia, Number of patients (%)” value is reported as 7 (29.2) patients (%). In series [3] (187.5 mg/m^2 iv, n=3), this compound gave a Cmax of 9553 ng/mL and a Terminal half-life of 7.3 h. In series [3] (250 mg/m^2 iv, n=3), this compound displayed a Cmax of 8062 ng/mL and a Terminal half-life of 5.7 h. Moreover, in series [3] (312.5 mg/m^2 iv, n=4), the Cmax is reported as 12 782 ng/mL and the Terminal half-life amounted to 6.6 h.

For the origin of these results see publication PMC9545559 (International Journal of Cancer, 2022).
